Measured values from different studies.
Protocols differ between the studies behind these lines.
Target: Serine/threonine-protein kinase VRK2 (VRK2, Homo sapiens, UniProt Q86Y07)

CCCOc1ccc(OC)c(F)c1C(=O)c1ccc(C(=O)N[C@@H]2CNC[C@H]2NC(=O)c2ccc3[nH]ncc3c2)cc1 has a remaining activity of 129% (enzyme activity, inhibitor; 10 µM).
C[C@H](NC(=O)c1cnc2n1[C@](C)(Cc1ccc(C#N)cc1)C(=O)N2c1cc(Cl)c(F)c(Cl)c1)C(=O)NC1(c2ccccn2)CC1 has a remaining binding of 100% (cell-free assay, competition with immobilised ligand; 1 µM).
With Cn1c2c(c3ccccc31)C(C#N)C(C)(C)NC2=O (stereo not drawn) the ΔTm was 0.2 °C (thermal stability, DSF; 10 µM).
For CCCS(=O)(=O)Nc1ccc(F)c(C(=O)c2c[nH]c3ncc(-c4ccc(Cl)cc4)cc23)c1F, the inhibition was less than 10% (enzyme activity, inhibitor; 1 µM).
For O=C(Nc1cnc(Oc2ccc(F)cc2)nc1)N1CCc2ncccc2[C@@H]1c1ccc(F)cc1, the remaining binding was 100% (cell-free assay, competition with immobilised ligand; 1 µM).
N#CC1c2c([nH]c3c(Cl)c(Cl)ccc23)C(=O)NC12CCCCC2 (racemic) has a ΔTm of -0.3 °C (thermal stability, DSF; 10 µM).
With CCN(CC)c1ccc(C2=NNC(=O)CC2C)cc1[N+](=O)[O-] (stereo not drawn) the remaining activity was 95% (enzyme activity, inhibitor; 10 µM).
Cc1sc(C(=O)NC2COC2)cc1-n1cc(NC(=O)Nc2c(F)cccc2Cl)cn1 gave a remaining activity of 102% (enzyme activity, inhibitor; 10 µM).
The remaining binding of N#Cc1ccc(Nc2ccc3[nH]c(=O)[nH]c3c2)c(Cl)c1 is reported as 100% (cell-free assay, competition with immobilised ligand; 1 µM).
CC1(C)NC(=O)c2[nH]c3c(Cl)c(Cl)ccc3c2C1C#N (stereo not drawn) gave a ΔTm of -0.1 °C (thermal stability, DSF; 10 µM).
CNC(=O)c1cc(Oc2ccc(NC(=O)Nc3ccc(Cl)c(C(F)(F)F)c3)cc2)ccn1 has an inhibition of -16% (enzyme activity, inhibitor; 10 µM).
Cn1c2c(Cl)c(Cl)ccc2c2cn[nH]c(=O)c21 gave a ΔTm of 0 °C (thermal stability, DSF; 10 µM).
COc1ccc2c(c1)O[C@H](c1ccc(OC)c(OC)c1)C[C@@H]2NC(=O)C1(c2ccc3c(c2)OC(F)(F)O3)CC1 gave a remaining binding of 82% (cell-free assay, competition with immobilised ligand; 1 µM).
For CCN1CCN(Cc2ccc(NC(=O)c3ccc(C)c(Oc4ccnc5[nH]ccc45)c3)cc2C(F)(F)F)CC1, the inhibition was -14.2% (target engagement in cells, inhibitor, chemoproteomics; Huh-7; 1 µM).
With CN(C)CC#Cc1ccc(OCCCc2sc(N3CCc4cccc(C(=O)Nc5nc6ccccc6s5)c4C3)nc2C(=O)O)c(F)c1 the remaining binding was 100% (cell-free assay, competition with immobilised ligand; 1 µM).
Cc1ccc(C(=O)Nc2ccc(CN3CCN(C)CC3)c(C(F)(F)F)c2)cc1C#Cc1cnc2cccnn12 has a remaining activity of 74% (enzyme activity, inhibitor; 23.5 nM).
For Cn1c2c(c3ccc(Cl)c(Cl)c31)C(C#N)C(C)(C)NC2=O (stereo not drawn), the ΔTm was 0.8 °C (thermal stability, DSF; 10 µM).
For Cc1cc(NC(=O)c2cccc3cc(-c4cccc5[nH]nc(N)c45)ccc23)ccc1F, the activity vs control was 89% (enzyme activity, inhibitor; 0.1 µM).
For Cn1c2c(Cl)c(Cl)ccc2c2cc(N)[nH]c(=O)c21, the ΔTm was 0.3 °C (thermal stability, DSF; 10 µM).
The remaining binding of O=C(O)[C@H]1[C@H](Cn2nnc3ccccc3c2=O)CC[C@@H]1C(=O)c1ccc(OCCC2CCOCC2)cc1 is reported as 80% (cell-free assay, competition with immobilised ligand; 1 µM).
Cc1ccc(Nc2nccc(N(C)c3ccc4c(C)n(C)nc4c3)n2)cc1S(N)(=O)=O has an inhibition of -18% (enzyme activity, inhibitor; 10 µM).
The remaining binding of Cc1cc(-n2nc(Cc3cc(F)cc(C(F)(F)F)c3)nc2C)ccc1C(N)=O is reported as 100% (cell-free assay, competition with immobilised ligand; 1 µM).
CCN(CC)CCNC(=O)c1c(C)[nH]c(/C=C2\C(=O)Nc3ccc(F)cc32)c1C has an inhibition of -10% (enzyme activity, inhibitor; 10 µM).
CC(C)(C)c1nc(-c2cccc(NS(=O)(=O)c3c(F)cccc3F)c2F)c(-c2ccnc(N)n2)s1 gave a remaining activity of 103% (enzyme activity, inhibitor, radiometric; 1 µM).
